High-throughput results deposited in PubChem by several laboratories.
SKKanGAS inh – S. pyogenes SKKanGAS growth inhibitors in kanamycin, primary screen, streptokinase expression inhibitor project, SKKanGAS strain, BacTiter-Glo luminescence | 6 h | AID 1662, 2009 | actives 1.3% (n = 300,000) | inhibition, % at 7.5 µM;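 active = mean replicate score, as percent of positive control median, at least 50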;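 also: strain carries kanamycin resistance gene driven by streptokinase promoter and grows in 40 µg/ml kanamycin; loss of luminescence reflects streptokinase promoter inhibition or plain growth inhibition; 0% = median of DMSO wells and 100% = positive control at its reference dose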
Beta apoptosis – inhibitors of cytokine-induced beta cell apoptosis, primary screen, luminescence. INS-1E cytokine-induced death, ATP luminescence, 48 h; percent of positive-control rescue, neutral wells zero. protection from apoptosis, % (no concentration beside the values). actives 0.8% (n = 300,000);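 active = Every replicate reaches about 75%, or at least half do and their mean reaches it too, limit read from the data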;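 also: 0% = cytokine-treated negative control wells and 100% = positive control rescue; higher means more ATP so stronger rescue from cytokine killing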
CSC inhib – cancer stem cell viability inhibitors, primary screen, luminescence; cancer stem cell-like cells viability; inhibition, % at 7.5 µM; actives 1.1% (n = 300,000); in the data active = inhibition above about 75%; tested in HMLE shEcad cells
Mdm2 MdmX PPI – inhibitors of human Mdm2-MdmX association, primary screen, cell-based, luminescence, split luciferase, SaOS-2, uHTS; Protein Mdm4 (Homo sapiens) + E3 ubiquitin-protein ligase Mdm2 (Homo sapiens), …; SaOS-2 split-luciferase Mdm2/MdmX complementation; inhibition, % at 8 µM; actives 3% (n = 330,000); AID 485346, 2010;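 active = inhibition of at least 50% at 8 µM in the primary screen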
T cruzi repl – inhibitors of intracellular T. cruzi growth, primary screen, luminescence, NIH3T3 host cells. T. cruzi beta-gal in NIH3T3, 90 h. inhibition, % (test concentration not listed). actives 1.4% (n = 300,000);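 active = mean inhibition across valid replicates above about 55%, limit read from the data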;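 also: signal also drops with host cell toxicity which is not excluded here; 0% = plate median of DMSO wells and 100% = zero luminescence signal; higher percent means less beta-gal luminescence so fewer parasites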
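System: mouse NIH/3T3 fibroblasts infected with β-gal-expressing T. cruzi Tulahuen C4 / Input: NIH/3T3 cells, 5,000 per well / Buffer or medium: Low-serum DMEM with 2% FBS / Probe or stimulus: 5000 reporter trypomastigotes per well / Schedule: ≥90 h infection period, 3 h prior cell attachment / Measured by: GalScreen luminescence, 60 min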
L major viab – Leishmania major promastigote growth inhibition, primary screen. Leishmania major promastigotes, resazurin fluorescence viability. inhibition, % at 10 µM. actives 9% (n = 200,000). AID 1063, 2008; in the data active = inhibition above about 50%;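 also: promastigotes grown with compound for 44 hours at 28 °C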
Mdm2-MdmX conf – Mdm2-MdmX complex disruptors, retested hits, confirmation, luminescence, single concentration. AID 489028, 2010. Mdm2-MdmX binding, luminescent assay. shares compounds with Mdm2 MdmX PPI. inhibition, % at 8 µM. actives 55% (n = 10,000); in the data active = inhibition above about 40%
FLuc counter – full-length luciferase signal inhibition, confirmation, counter-screen for Mdm2/MdmX interaction inhibitor project, cell-based, single concentration, SaOS-2 | actives 77% (n = 6,200) | shares compounds with Mdm2 MdmX PPI | SaOS-2 full-length luciferase counterscreen, luminescence | AID 504607, 2011 | inhibition, % at 8 µM;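 active = mean inhibition at 8 µM reaching about 37%, which flags the compound as non-specific, limit read from the data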;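 also: p53-null SaOS-2 cells with luciferase driven by a doxycycline-inducible promoter; compound on cells about two nights before reading with doxycycline added after day one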
The depositor's hits bear a star. Shown are actives, neighbours in structure and some others; about 9.4% of the full set was active somewhere.

O=C(O)c1cccc(CSc2ncn[nH]2)c1 was read as SKKanGAS inh -6, Beta apoptosis -1, CSC inhib -15, Mdm2 MdmX PPI -21 and T cruzi repl -20.
O=C(c1ccc(Br)cc1)C(CN1CCOCC1)c1ccccc1 (centres undefined) was read as SKKanGAS inh -21, Beta apoptosis 5, CSC inhib 68, Mdm2 MdmX PPI 91*, T cruzi repl 19, Mdm2-MdmX conf 56* and FLuc counter 25.
Screening Cc1cc2c(cc1C)-c1nnc(-c3ccc4ccccc4n3)n1C(C)(C)C2 returned SKKanGAS inh 4, Beta apoptosis 1, CSC inhib -8, Mdm2 MdmX PPI 70*, T cruzi repl 7, L major viab 47 and Mdm2-MdmX conf -1.
`OC(COc1ccc2c(c1)OCO2)CN1CCCC1` (centres undefined) gave SKKanGAS inh -4, Beta apoptosis -1, CSC inhib 4, Mdm2 MdmX PPI -10, T cruzi repl 6 and L major viab 2.
`CCCNS(=O)(=O)c1cccc(C(=O)OCc2cc(=O)oc3cc(OC)ccc23)c1` gave SKKanGAS inh 10, Beta apoptosis 21, CSC inhib 22, Mdm2 MdmX PPI 70*, T cruzi repl 8, Mdm2-MdmX conf 56* and FLuc counter 66*.
Screening CC(=O)N1CSCC1C(=O)NNS(=O)(=O)c1cccc(C(F)(F)F)c1 (centres undefined) returned SKKanGAS inh -10, Beta apoptosis -2, CSC inhib -7, Mdm2 MdmX PPI 16 and T cruzi repl -18.
`CN1CCC(=C2c3ccccc3CCc3sccc32)CC1` gave SKKanGAS inh 1, CSC inhib 4, Mdm2 MdmX PPI 60*, T cruzi repl 25 and Mdm2-MdmX conf 26.
COc1cc(OC)cc(C(=O)O/N=C(\N)c2ccccn2)c1 was read as SKKanGAS inh 5, Beta apoptosis -5, CSC inhib -8, Mdm2 MdmX PPI 54*, T cruzi repl -4 and Mdm2-MdmX conf -4.
For Cc1ccc(C2NC(=NCc3ccccc3)Nc3nc(C)cc(=O)n32)cc1 (centres undefined) the results were SKKanGAS inh 0, Beta apoptosis -13, CSC inhib 1, Mdm2 MdmX PPI 15 and T cruzi repl 10.
For CCOC(=O)C1=C(O)/C(=C\c2cc(C)n(-c3ccc(F)cc3)c2C)N=C1C the results were SKKanGAS inh 7, CSC inhib -17, Mdm2 MdmX PPI 2, T cruzi repl -2 and L major viab 26.
Screening CN1CCC(N(C)S(=O)(=O)c2ccc(NC(=O)c3ccc(S(=O)(=O)N(C)C)cc3)cc2)CC1 returned Beta apoptosis -13, CSC inhib -24 and Mdm2 MdmX PPI -9.
`O=C(CCN1CCCCC1c1cccnc1)NCc1ccccc1` (centres undefined) gave SKKanGAS inh 3, CSC inhib -10, Mdm2 MdmX PPI 13, T cruzi repl -2 and L major viab -6.
O=c1cc(-c2cccc(F)c2)[nH]c2ccccc12 was read as SKKanGAS inh 1, Beta apoptosis 17, CSC inhib 47, Mdm2 MdmX PPI 52*, T cruzi repl -9, L major viab -3, Mdm2-MdmX conf 75* and FLuc counter 78*.
For O=C(Nc1ccc(-c2nc3ncccc3o2)cc1)c1ccc([N+](=O)[O-])o1 the results were SKKanGAS inh 14, Beta apoptosis 36, CSC inhib 47, Mdm2 MdmX PPI 55*, T cruzi repl 19, Mdm2-MdmX conf 49* and FLuc counter 54*.
For COc1ccc2c(c1)c(/C=N/Nc1nc3ccccc3[nH]1)c(C)n2C the results were SKKanGAS inh 71*, Beta apoptosis 117*, CSC inhib 45, Mdm2 MdmX PPI 93*, T cruzi repl 50, Mdm2-MdmX conf 37 and FLuc counter 68*.
`CN1Cc2sc(NC(=S)NC(=O)c3ccccc3)c(C#N)c2CC1(C)C` gave SKKanGAS inh 7, Beta apoptosis 6, CSC inhib 9, Mdm2 MdmX PPI 58*, T cruzi repl 19, Mdm2-MdmX conf 62* and FLuc counter 61*.
`COc1cc2sc(-c3ccccc3OC)c(-c3ccc(OCCN4CCOCC4)cc3)c2cc1OC` gave Mdm2 MdmX PPI 61* and Mdm2-MdmX conf 9.
O=C(/C=C(\c1ccccc1)n1cncn1)c1ccccc1 was read as SKKanGAS inh 0, Beta apoptosis 0, CSC inhib -4, Mdm2 MdmX PPI 14, T cruzi repl 28 and L major viab 7.
For COCn1c(-c2ccc(OC)cc2)nc2ccccc21 the results were SKKanGAS inh -1, Beta apoptosis 2, CSC inhib 31, Mdm2 MdmX PPI -83, T cruzi repl -8 and L major viab 18.
O=C(Nc1ccc(Br)c(C(F)(F)F)c1)c1ccc(C(F)(F)F)cc1 was read as SKKanGAS inh 106*, Beta apoptosis 74*, CSC inhib 110*, Mdm2 MdmX PPI 96*, T cruzi repl 47, Mdm2-MdmX conf 59* and FLuc counter 29.
CCCc1c(NC(=O)Nc2ccc(F)cc2)cnn1-c1ccccc1 was read as SKKanGAS inh 20, Beta apoptosis -5, CSC inhib 42, Mdm2 MdmX PPI 89*, T cruzi repl 1, Mdm2-MdmX conf 61* and FLuc counter 29.
For CN(c1ccccc1)S(=O)(=O)c1cccc(NC(=O)COC(=O)C2CCCCC2)c1 the results were SKKanGAS inh -5, Beta apoptosis 4, CSC inhib -16, Mdm2 MdmX PPI -13 and T cruzi repl -12.
